In ChEMBL document CHEMBL1165897, “Design, synthesis, characterization, and antibacterial activity of {5-chloro-2-[(3-substitutedphenyl-1,2,4-oxadiazol-5-yl)-methoxy]-phenyl}-(phenyl)-methanones” (2010):
In brackets after ≈: the same amount, converted by molar mass.

How the values were obtained:
Staphylococcus aureus [1] = experiment: Antibacterial activity against Staphylococcus aureus NCIM 2079; ATCC 6538P after 24 hrs by microtitration method; assay type: functional; details: ATCC6538P
Procedure, shortened: (§1)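 Microtitration assay using the same isolates as the cup plate test; MIC taken as the lowest concentration of test sample or antibiotic giving no visible growth.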

Klebsiella pneumoniae = experiment: Antibacterial activity against Klebsiella pneumoniae NCIM 2957; ATCC 11298 after 24 hrs by microtitration method; assay type: functional; details: ATCC 11298, 24 h; procedure, shortened: as §1
Staphylococcus aureus [2] = experiment: Antibacterial activity against Staphylococcus aureus NCIM 2079; ATCC 6538P at […] after 24 hrs by agar cup plate method; assay type: functional, NCIM 2079; ATCC6538P; parameters: dose or concentration left out as unconfirmed; details: ATCC6538P, read-out: IZ
Bacillus subtilis [3] = experiment: Antibacterial activity against Bacillus subtilis NCIM 2063; ATCC 6633 after 24 hrs by microtitration method; assay type: functional, NCIM 2063; ATCC6633; details: ATCC6633, 24 h; procedure, shortened: as §1
Escherichia coli [4] = experiment: Antibacterial activity against Escherichia coli NCIM 2065; ATCC 8739 at […] after 24 hrs by agar cup plate method; assay type: functional; details: ATCC 8739, 24 h, read-out: IZ
Procedure, shortened: (§2)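 Agar cup plate diffusion: test compounds at 100 µg/mL in 20% water in DMSO placed in bores cut in agar plates seeded with each organism, alongside standard drugs; incubated 37 °C for 24 h, then zone of inhibition around the bore measured. Values are the average of three experiments.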

Escherichia coli [5] = experiment: Antibacterial activity against Escherichia coli NCIM 2065; ATCC 8739 after 24 hrs by microtitration method; assay type: functional; details: ATCC 8739, 24 h; procedure, shortened: as §1
Bacillus subtilis [6] = experiment: Antibacterial activity against Bacillus subtilis NCIM 2063; ATCC 6633 at […] after 24 hrs by agar cup plate method; assay type: functional, NCIM 2063; ATCC6633; details: ATCC6633, 24 h, read-out: IZ; procedure, shortened: as §2

Structure (SMILES) | MIC (Staphylococcus aureus [1]) | MIC (Klebsiella pneumoniae) | MIC (Bacillus subtilis [3]) | MIC (Escherichia coli [5]) | zone of inhibition (Staphylococcus aureus [2]) | zone of inhibition at 100000 µg/mL (Escherichia coli [4]) | zone of inhibition at 100000 µg/mL (Bacillus subtilis [6])
O=C(c1ccccc1)c1cc(Cl)ccc1OCc1nc(-c2ccc(I)cc2)no1 | 41.6 µg/mL (≈ 80.5 µM) | 46 µg/mL (≈ 89 µM) | 30.8 µg/mL (≈ 59.6 µM) | 62.2 µg/mL (≈ 120 µM) | 13 mm | 10 mm | 16 mm
Cc1cc(-c2noc(COc3ccc(Cl)cc3C(=O)c3ccccc3)n2)ccc1F | 40 µg/mL (≈ 94.6 µM) | 30 µg/mL (≈ 70.9 µM) | 30.6 µg/mL (≈ 72.4 µM) | 29.6 µg/mL (≈ 70 µM) | 15 mm | 20 mm | 17 mm
O=C(c1ccccc1)c1cc(Cl)ccc1OCc1nc(-c2ccccc2)no1 | 68 µg/mL (≈ 174 µM) | 62 µg/mL (≈ 159 µM) | 41 µg/mL (≈ 105 µM) | 64.2 µg/mL (≈ 164 µM) | 9 mm | 10 mm | 14 mm
O=C(c1ccccc1)c1cc(Cl)ccc1OCc1nc(-c2ccc(F)c(Cl)c2)no1 | 30.6 µg/mL (≈ 69 µM) | 39.6 µg/mL (≈ 89.3 µM) | 29.8 µg/mL (≈ 67.2 µM) | 30.8 µg/mL (≈ 69.5 µM) | 17 mm | 16 mm | 19 mm
CC(C)c1ccc(-c2noc(COc3ccc(Cl)cc3C(=O)c3ccccc3)n2)cc1 | 39.6 µg/mL (≈ 91.5 µM) | 62 µg/mL (≈ 143 µM) | 40.6 µg/mL (≈ 93.8 µM) | 60.8 µg/mL (≈ 140 µM) | 15 mm | 11 mm | 14 mm
COc1cc(-c2noc(COc3ccc(Cl)cc3C(=O)c3ccccc3)n2)ccc1F | 30 µg/mL (≈ 68.4 µM) | 30.8 µg/mL (≈ 70.2 µM) | 29.8 µg/mL (≈ 67.9 µM) | 30.6 µg/mL (≈ 69.7 µM) | 18 mm | 17 mm | 19 mm
O=C(c1ccccc1)c1cc(Cl)ccc1OCc1nc(-c2ccc(F)cc2)no1 | 40.6 µg/mL (≈ 99.3 µM) | 42 µg/mL (≈ 103 µM) | 39.6 µg/mL (≈ 96.9 µM) | 30.8 µg/mL (≈ 75.3 µM) | 14 mm | 16 mm | 15 mm

Second part, led by results:

MIC (Staphylococcus aureus [1]) | MIC (Klebsiella pneumoniae) | MIC (Bacillus subtilis [3]) | MIC (Escherichia coli [5]) | Structure (SMILES) | zone of inhibition (Staphylococcus aureus [2]) | zone of inhibition at 100000 µg/mL (Escherichia coli [4]) | zone of inhibition at 100000 µg/mL (Bacillus subtilis [6])
29.8 µg/mL (≈ 68.5 µM) | 40 µg/mL (≈ 92 µM) | 42.2 µg/mL (≈ 97 µM) | 59.4 µg/mL (≈ 137 µM) | CCOc1ccc(-c2noc(COc3ccc(Cl)cc3C(=O)c3ccccc3)n2)cc1 | 19 mm | 11 mm | 13 mm
3.36 µg/mL (≈ 9.62 µM) | 4 µg/mL (≈ 11.4 µM) | 3.28 µg/mL (≈ 9.39 µM) | 3.88 µg/mL (≈ 11.1 µM) | CC1(C)S[C@@H]2[C@H](NC(=O)[C@H](N)c3ccccc3)C(=O)N2[C@H]1C(=O)O [AMPICILLIN] | 31 mm | 30 mm | 32 mm
22.4 µg/mL (≈ 50.8 µM) | 30.6 µg/mL (≈ 69.4 µM) | 21.5 µg/mL (≈ 48.8 µM) | 29.8 µg/mL (≈ 67.6 µM) | Cc1cc(F)c(-c2noc(COc3ccc(Cl)cc3C(=O)c3ccccc3)n2)cc1F | 25 mm | 19 mm | 27 mm
